# Source: PubChem (several laboratories)
# In the library only some 4.6% were active in any assay of this set; here they are far more common.
# NALP3 yeast inh = blocks the NALP3 inflammasome reconstituted in yeast; Yeast reconstituted NLRP3/ASC/caspase-1, beta-gal luminescence, 24 h; inhibition, % at 10 µM; hit rate 0.39% among 330,000; AID 2825;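 active = inhibition of 50% or more; inactive = inhibition below 50%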;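 note: plate controls were induced DMSO wells for no effect and uninduced yeast grown without galactose for full effect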
# ALR H2O2 inh = human ALR oxidase inhibition via reduced H2O2; hit rate 3.8% among 290,000; AID 485317; inhibition, % (test concentration not listed); P55789; purified ALR, DTT oxidation, H2O2 HRP-luminol luminescence;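 active = mean replicate inhibition above about 79%, with every replicate also reaching it, limit read from the data; inconclusive = only one of the two criteria met; inactive = mean below limit and not every replicate reaching it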
# Target sequence (P55789 whole entry, looked up): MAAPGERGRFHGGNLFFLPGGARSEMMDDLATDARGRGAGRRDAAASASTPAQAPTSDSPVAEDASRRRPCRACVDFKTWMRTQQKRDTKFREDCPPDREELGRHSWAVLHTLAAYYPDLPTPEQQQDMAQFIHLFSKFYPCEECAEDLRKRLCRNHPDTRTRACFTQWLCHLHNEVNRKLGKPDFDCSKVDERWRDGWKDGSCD
# Arrestin-AP2 inh = blocks beta-arrestin peptide binding to AP2 adaptin | FITC-arrestin peptide / GST-AP2 beads, flow cytometry; AP2 beta2 appendage carries R879A mutation | inhibition, % at 10 µM | hit rate 0.31% among 340,000 | AID 504490;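 active = inhibition above a set limit, near 3 SD of compounds lacking own fluorescence, cut at about 54% in these data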;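 note: plate controls were DMSO wells for no effect and 5 µM unlabelled arrestin peptide for full effect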
#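 System: GST-tagged AP2 beta2-adaptin appendage (R879A) on 4 µm glutathione beads / Reagent: FITC-arrestin peptide, 50 nM / Detection: HyperCyt-sampled flow cytometry, FL1 channel, ex 488/em 535 nm / Timing: 12 min plus 1 h, RT / Buffer or medium: PBS plus Tween 20 (0.05%) and BSA (0.1%)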
# Pemphigus Ab inh = blocks pemphigus antibody binding to human desmoglein-3; DSG3-coupled beads, scFv-anti-DSG3-GFP binding, flow cytometry; hits give low values; P32926; hit rate 0.48% among 310,000; binding (percent of control), % at 10 µM; AID 588358;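 active = binding more than 3 SD below its plate's average and above zero; inconclusive = below that plate limit but binding exactly zero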;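 note: hits lower antibody fragment binding to DSG3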
# PolyA inh = blocks polyadenylation in yeast reporter cells. S. cerevisiae SKY197-pL101 polyadenylation reporter, beta-gal luminescence; efflux-impaired pdr1/pdr3 knockout yeast; score 100 = 6 SD above DMSO. activity score, % at 12 µM. hit rate 0.02% among 300,000. AID 1875;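 active = lowest replicate activity score at least 50, where 100 means six control SD above control mean; inconclusive = lowest score under 50 but half or more replicates reach 50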;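 note: yeast exposed to compound for 9 h at 30 °C; higher score means more reporter readthrough which indicates perturbed polyadenylation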
# NALP1 yeast inh = NALP1 inhibition; S. cerevisiae NALP1/ASC/caspase-1 growth, X-gal OD620, 72 h; inhibition, % at 10 µM; hit rate 0.61% among 280,000; in the data active = inhibition mostly above about 24%, no sharp cut-off; inactive = mostly below about 32%
# NALP3 confirm = NALP3 inhibition confirmation in yeast; shares compounds with NALP3 yeast inh; yeast expressing human NALP3, luminescence; inhibition, % at 10 µM; hit rate 81% among 1,300; AID 435006; in the data active = inhibition above about 48%
# Casp1-ASC yeast = counter-screen for NALP3 inhibitors: yeast caspase-1-ASC | hit rate 66% among 1,000 | shares compounds with NALP3 yeast inh | inhibition, % at 10 µM | yeast expressing Caspase-1-ASC, luminescence counter screen
# NALP3 retest = confirmation retest of NALP3 inhibitors in yeast | hit rate 53% among 1,000 | inhibition, % at 10 µM | yeast expressing human NALP3, luminescence read-out | shares compounds with NALP3 yeast inh
# * hit, by the source's call; ? = inconclusive; nt = no result given. Cut-off read from the data, not from the text of the source, unless noted: active = inhibition above about 50%; inactive = the rest.
SMILES,NALP3 yeast inh,ALR H2O2 inh,Arrestin-AP2 inh,Pemphigus Ab inh,PolyA inh,NALP1 yeast inh,NALP3 confirm,Casp1-ASC yeast,NALP3 retest
O=C(Nc1ccc(F)cc1)c1nc(S(=O)(=O)Cc2ccccc2)ncc1Cl,31.9,-0.4,45.1,112.8,-70.1,-12.5,nt,nt,nt
CN=c1oc2ccc(Cl)cc2cc1C(N)=O,51.5*,nt,19.3,nt,-7.4,9.1,46.0,17.2,15.8
COCCn1c(=O)[nH]c2cc(C(=O)NCC3CCCO3)ccc2c1=O (stereo unspecified),10.3,-11.3,8.7,77.5,-1.3,-2.8,nt,nt,nt
C=C(CC[C@@H](O)C(C)(C)O)[C@H]1CC[C@]2(C)[C@@H]1CCC1[C@@]3(C)CC[C@H](O)C(C)(C)C3CC[C@]12C (stereo partly specified),58.2*,-4.6,25.1,100.0,nt,nt,49.7,46.1,33.2
CC1CC(C)(C)N(C(=O)CN2CCN(C)CC2)c2ccccc21 (stereo unspecified),12.2,1.7,8.7,115.8,-11.6,31.5,nt,nt,nt
COc1ccc(CC(=O)Nc2ccc(-c3noc(-c4cc(OC)c(OC)c(OC)c4)n3)cc2)cc1,57.9*,0.2,0.8,102.8,nt,4.0,23.5,nt,nt
O=C(NC1CCCCC1)c1c(O)nc2sccn2c1=O,57.8*,60.2,38.1,114.5,?,nt,74.5*,33.6,42.3
C(=C\c1nc2ccccc2[nH]1)/c1ccccc1,61.2*,97.6*,0.1,nt,-3.5,-6.4,83.8*,59.5*,57.2*
C/C=C\C=C/C(=O)Nc1cccc(C2=NOC3(C2)C[C@@H](C(N)=O)N(C(=O)/C=C/CC)C3)c1 (stereo partly specified),9.7,-3.7,4.5,99.8,0.0,nt,nt,nt,nt
Cc1ccc(C(CC(=O)O)NC(=O)c2ccc(S(=O)(=O)N3CC(C)OC(C)C3)cc2)cc1 (stereo unspecified),20.5,0.6,-1.9,118.6,nt,nt,nt,nt,nt
CC(C)COC(=O)N1CCN(S(=O)(=O)c2ccc3c(c2)CCC3)CC1,52.6*,nt,-1.5,99.7,nt,nt,51.5*,20.6,28.7
Nc1cc(S(=O)(=O)N2CCCCC2)ccc1N1CCCCC1,25.0,nt,-7.4,82.3,nt,nt,nt,nt,nt
O=C(N/N=C/C(Br)=C/c1ccccc1)c1cccs1,50.1*,-1.4,-4.9,107.0,16.3,3.9,63.0*,nt,nt
Cc1csc2nc(O)c(C(=O)NCCC3=CCCCC3)c(=O)n12,55.9*,-8.0,-15.6,97.5,?,nt,74.6*,28.9,55.1*
COc1ccc(N(CC(=O)NCc2ccc3c(c2)OCO3)C(=O)c2csnn2)cc1,-4.6,0.0,8.3,97.9,1.2,2.7,nt,nt,nt
CC1CCN(c2ncnc3c2cnn3-c2ccccc2)CC1,52.7*,0.5,25.6,99.3,-4.4,19.8,60.4*,47.5,38.4
Cc1cccnc1Nc1nc(-c2ccccn2)cs1,73.7*,4.8,4.5,103.8,-24.4,12.0,84.2*,97.2*,92.2*
c1nc(NCC2(N3CCOCC3)CCCCC2)c2ccsc2n1,2.9,-2.8,-6.2,109.5,9.3,5.1,nt,nt,nt
Cc1nc2ccccc2c(N)c1C(=O)/C=C/c1ccccc1,74.7*,nt,1.6,117.3,8.3,18.4,74.2*,55.9*,37.8
C/C(=N\NC(=S)Nc1cccc(C)c1)c1ccco1,52.7*,65.3,15.3,97.8,0.5,6.5,27.2,nt,nt
CCN1C(=O)/C(=C/C=C2/SCCN2C)SC1=S,50.0,nt,8.2,101.9,-21.7,4.5,32.9,nt,nt
Cc1c(C=O)c2ccccn2c1C(=O)c1ccc(F)cc1,59.3*,1.4,5.8,106.1,1.7,8.4,71.8*,60.0*,54.2*
O=C(Nc1ccc(C(=O)N2CCOCC2)cc1)c1ccccc1Cl,nt,nt,nt,101.8,nt,nt,nt,nt,nt
CCCc1cc(C(=O)Nc2cccc(-c3nn[nH]n3)c2)sc1C,nt,nt,nt,101.2,nt,nt,nt,nt,nt
COc1ccc(C(=O)c2ccccc2)c(OCC(=O)NC2CC2)c1,52.4*,-3.3,-15.0,nt,-4.7,28.3,69.8*,nt,nt
SMILES,NALP3 yeast inh,ALR H2O2 inh,Arrestin-AP2 inh,Pemphigus Ab inh,PolyA inh,NALP1 yeast inh,NALP3 confirm,Casp1-ASC yeast,NALP3 retest
C/C=C/C=C/C(=O)[C@@H]1[C@@H]([C@]2(C)OC(=O)C(C)=C2O)[C@H]2/C(=C(O)/C=C/C=C/C)C(=O)[C@]1(C)C(=O)C2(C)O (stereo partly specified),7.5,12.3,1.7,nt,-5.2,-10.4,nt,nt,nt
COc1ccc(CN(C)CC(=O)Nc2cccc(S(=O)(=O)N3CCCC3)c2)cc1F,25.1,-17.4,20.2,103.7,nt,nt,nt,nt,nt
CCCCOc1ccc2c(c1)C(=O)c1cc(O)ccc1-2,61.1*,62.7,21.3,100.8,-18.3,2.1,70.3*,66.5*,62.0*
COc1ccc(C(=O)On2c(-c3ccc(Br)cc3)nc3ccccc3c2=O)cc1,62.2*,-3.6,3.1,92.1,12.7,35.2,86.1*,56.6*,68.3*
CCCN(CC(=O)Nc1ccccc1C)C(=O)/C=C/c1ccc(OC)c(OC)c1,nt,nt,nt,98.1,nt,nt,nt,nt,nt
O=C(CCl)Oc1ccc2occ(C(=O)c3cccs3)c2c1,72.8*,97.3*,-9.4,102.1,-7.4,-3.0,85.5*,nt,nt
COC(=O)C(C)N(c1ccc(C)cc1)S(=O)(=O)c1c(C)[nH]c(=O)[nH]c1=O (stereo unspecified),-4.7,-3.9,19.5,107.2,-4.8,7.5,nt,nt,nt
O=C(OCCCc1cc2ccccc2c(=O)o1)c1ccc2c(c1)OCO2,53.1*,-3.0,3.7,101.1,nt,nt,37.4,29.8,29.8
O=C(NC1CC1)c1cc2cc3ccccc3nc2s1,25.6,-6.0,9.6,95.8,-19.2,17.1,nt,nt,nt
Cc1cccc(NC(=O)c2nc[nH]c2C(=O)N2CCc3ccccc3C2)c1,13.5,-3.9,5.7,102.2,nt,nt,nt,nt,nt
O=S(=O)(c1cnc(Cl)c(Br)c1)N1CCCCCC1,52.8*,5.5,31.9,100.6,7.1,28.5,55.4*,35.2,24.9
OC(c1ccc(Cl)cc1)c1nccc2ccccc12 (stereo unspecified),58.0*,nt,-7.9,106.0,16.6,11.8,67.1*,65.5*,46.5
CCC1(CC)NC(=O)N(CC(=O)OCC(=O)Nc2cc(OC)ccc2OC)C1=O,7.6,-11.9,-0.8,105.9,nt,nt,nt,nt,nt
COc1ccc(OC)c(Nc2cc(-c3ccccc3)nc(N)n2)c1,50.0,-1.1,nt,nt,-16.5,24.0,41.1,48.6,42.8
COc1cc(/C=C(/C#N)C(=O)Nc2ccccc2)ccc1OCc1ccc(C(=O)O)cc1,-1.8,-5.5,0.6,84.3,4.7,13.7,nt,nt,nt
O/N=C/c1cc(Br)cc(Br)c1OCc1ccccc1,-102.4,-6.7,26.5,96.4,-73.2,nt,-40.0,nt,nt
CC(C)(C)[C@H]1C=C(C(=O)Nc2ccccc2)O[C@@H](OCc2ccc(CO)cc2)C1,53.2*,nt,-8.6,102.1,-19.1,12.4,58.7*,61.4*,52.9*
CCCCC(CC)CN=C(N)NC(N)=NCCCCCCN=C(N)NC(N)=NCC(CC)CCCC (stereo unspecified),96.7*,-25.3,-8.3,134.0,nt,nt,95.0*,85.7*,93.9*
CC(NC(=O)CN1C(=O)NC2(CCCCC2)C1=O)c1ccc(S(N)(=O)=O)cc1 (stereo unspecified),nt,nt,19.2,98.4,nt,nt,nt,nt,nt
COC(=O)CSc1nc2cc3c(cc2cc1C)OCCO3,69.1*,-39.1,-0.1,98.0,-84.4,-0.3,72.6*,80.0*,71.4*
